According to ChEMBL document CHEMBL3763043, “Synthesis and biological evaluation of new fluorinated and chlorinated indenoisoquinoline topoisomerase I poisons” (Bioorg Med Chem, 2016):

Assays:
[1] = biological target: T1, DNA topoisomerase 1 (Homo sapiens) (UniProt P11387); assay: Activity at recombinant Top1 (unknown origin) using 3'-[32P]-labeled double-stranded DNA (117 bp) as substrate assessed as induction of DNA cleavage at 0.1 to 100 uM incubated for 20 mins by electrophoretic assay relative to 1 uM camptothecin
T1 sequence (whole entry): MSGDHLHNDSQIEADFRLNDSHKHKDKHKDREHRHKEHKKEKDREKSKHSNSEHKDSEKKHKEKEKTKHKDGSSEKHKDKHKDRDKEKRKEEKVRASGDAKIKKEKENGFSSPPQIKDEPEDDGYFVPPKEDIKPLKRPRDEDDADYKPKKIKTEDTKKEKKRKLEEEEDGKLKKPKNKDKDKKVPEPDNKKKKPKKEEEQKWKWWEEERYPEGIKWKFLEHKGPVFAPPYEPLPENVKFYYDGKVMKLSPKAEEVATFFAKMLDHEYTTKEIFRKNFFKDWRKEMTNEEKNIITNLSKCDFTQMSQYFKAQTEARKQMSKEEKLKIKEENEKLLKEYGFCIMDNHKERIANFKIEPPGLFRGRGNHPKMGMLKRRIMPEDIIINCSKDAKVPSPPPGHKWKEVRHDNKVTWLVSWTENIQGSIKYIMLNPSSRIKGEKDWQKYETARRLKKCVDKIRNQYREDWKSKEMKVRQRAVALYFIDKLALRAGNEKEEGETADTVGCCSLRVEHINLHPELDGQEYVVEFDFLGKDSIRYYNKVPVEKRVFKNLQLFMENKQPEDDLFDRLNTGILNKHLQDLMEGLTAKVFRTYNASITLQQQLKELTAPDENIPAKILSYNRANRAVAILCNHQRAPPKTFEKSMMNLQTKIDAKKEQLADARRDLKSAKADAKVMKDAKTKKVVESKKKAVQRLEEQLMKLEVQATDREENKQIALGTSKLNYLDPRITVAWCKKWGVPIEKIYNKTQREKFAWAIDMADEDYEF

[2] = Cytotoxicity against human HOP62 cells by MTT assay; assay type: functional; conditions: HOP-62
Method in brief: (§1)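 NCI-60 screen: a single-dose 10 μM pre-test, then a five-concentration assay for promoted compounds. GI₅₀ is the concentration giving 50% growth inhibition versus control, taken from concentration-response curves. GI₅₀ values below the lowest concentration were recorded as 10 nM, and values above the range at the top concentration.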

[3] = Cytotoxicity against human SF539 cells by MTT assay; assay type: functional; conditions: SF-539
Method in brief: as §1

[4] = Cytotoxicity against human UACC62 cells by MTT assay; assay type: functional; conditions: UACC-62
Method in brief: as §1

MCF7 = assay: Cytotoxicity against human MCF7 cells by MTT assay; assay type: functional
Method in brief: as §1

[5] = Cytotoxicity against human OVCAR3 cells by MTT assay; assay type: functional; conditions: OVCAR-3
Method in brief: as §1

[6] = Cytotoxicity against human HCT116 cells by MTT assay; assay type: functional; conditions: HCT-116
Method in brief: as §1

SN12C = assay: Cytotoxicity against human SN12C cells by MTT assay; assay type: functional
Method in brief: as §1

[7] = Cytotoxicity against human DU145 cells by MTT assay; assay type: functional; conditions: DU-145
Method in brief: as §1

[8] = biological target: Tyrosyl-DNA phosphodiesterase 1 (Homo sapiens, UniProt Q9NUW8); assay: Inhibition of recombinant TDP1 (unknown origin) using 5'-[32P]-labeled single-stranded DNA oligonucleotide containing 3'-phosphotyrosine (N14Y) as substrate for 15 mins by PAGE assay
Tyrosyl-DNA phosphodiesterase 1, sequence (Q9NUW8 whole entry): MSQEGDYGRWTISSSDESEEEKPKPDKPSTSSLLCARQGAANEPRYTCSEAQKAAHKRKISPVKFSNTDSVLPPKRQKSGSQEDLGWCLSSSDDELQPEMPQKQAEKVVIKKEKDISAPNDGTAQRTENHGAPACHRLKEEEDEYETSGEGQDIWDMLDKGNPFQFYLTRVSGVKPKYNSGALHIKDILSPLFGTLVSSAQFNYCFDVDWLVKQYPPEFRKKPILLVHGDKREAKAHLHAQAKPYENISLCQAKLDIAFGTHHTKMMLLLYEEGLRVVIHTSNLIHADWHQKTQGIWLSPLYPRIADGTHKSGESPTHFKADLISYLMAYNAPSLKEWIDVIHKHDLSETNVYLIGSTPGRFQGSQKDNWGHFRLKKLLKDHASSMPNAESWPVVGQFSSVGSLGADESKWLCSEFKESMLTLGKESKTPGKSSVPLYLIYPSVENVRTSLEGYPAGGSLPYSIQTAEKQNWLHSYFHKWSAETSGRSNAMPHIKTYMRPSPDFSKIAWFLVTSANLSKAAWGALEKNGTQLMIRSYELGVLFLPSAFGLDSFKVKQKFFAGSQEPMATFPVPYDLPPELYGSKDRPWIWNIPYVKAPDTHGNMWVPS

[9] = biological target: T2, Tyrosyl-DNA phosphodiesterase 2 (Homo sapiens, UniProt O95551); assay: Inhibition of recombinant human TDP2 using alpha32P-cordycepin-[…]-labeled 19-mer single-stranded oligonucleotide DNA containing 5'-phosphotyrosine (Y19) for 15 mins by PAGE assay
T2 sequence (O95551 whole entry): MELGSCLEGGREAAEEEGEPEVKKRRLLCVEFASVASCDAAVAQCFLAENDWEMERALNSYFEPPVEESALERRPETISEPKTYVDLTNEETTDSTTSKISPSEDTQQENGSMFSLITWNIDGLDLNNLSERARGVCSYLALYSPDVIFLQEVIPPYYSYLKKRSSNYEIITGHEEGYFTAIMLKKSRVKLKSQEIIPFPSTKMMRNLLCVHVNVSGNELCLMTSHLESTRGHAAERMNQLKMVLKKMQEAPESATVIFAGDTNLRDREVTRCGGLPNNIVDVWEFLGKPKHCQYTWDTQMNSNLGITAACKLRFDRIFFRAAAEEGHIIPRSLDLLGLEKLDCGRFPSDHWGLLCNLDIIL

Structure (SMILES): O=C1c2cc3c(cc2-c2c1c1ccc(Cl)cc1c(=O)n2C[C@H](O)[C@H](O)[C@H](O)CO)OCO3
- Activity [1]: 20%

Structure (SMILES): O=C1c2cc3c(cc2-c2c1c1cc(Cl)c(Cl)cc1c(=O)n2CCCn1ccnc1)OCO3
- Activity [1]: 20%
- GI50 [2]: < 10 nM
- GI50 [3]: < 10 nM
- GI50 [4]: < 10 nM
- GI50 (MCF7): < 10 nM
- GI50 [5]: 43 nM
- GI50 [6]: < 10 nM
- GI50 (SN12C): < 10 nM
- GI50 [7]: < 10 nM

Structure (SMILES): O=C1c2cc3c(cc2-c2c1c1cc(Cl)c(Cl)cc1c(=O)n2C[C@H](O)CO)OCO3
- Activity [1]: 50%
- GI50 [2]: < 10 nM
- GI50 [3]: < 10 nM
- GI50 [4]: < 10 nM
- GI50 (MCF7): < 10 nM
- GI50 [5]: 16 nM
- GI50 [6]: < 10 nM
- GI50 (SN12C): < 10 nM
- GI50 [7]: < 10 nM

Structure (SMILES): O=C1c2cc3c(cc2-c2c1c1cc(F)c(F)cc1c(=O)n2C[C@H](O)CO)OCO3
- Activity [1]: 50%
- GI50 [2]: 22 nM
- GI50 [3]: 29 nM
- GI50 [4]: 15 nM
- GI50 (MCF7): < 10 nM
- GI50 [5]: 224 nM
- GI50 [6]: 37 nM
- GI50 (SN12C): 33 nM
- GI50 [7]: 41 nM

Structure (SMILES): O=C1c2cc3c(cc2-c2c1c1ccc(F)cc1c(=O)n2CCCn1ccnc1)OCO3
- Activity [1]: 75%
- GI50 [2]: < 10 nM
- GI50 [3]: < 10 nM
- GI50 [4]: < 10 nM
- GI50 (MCF7): < 10 nM
- GI50 [5]: 19 nM
- GI50 [6]: < 10 nM
- GI50 (SN12C): < 10 nM
- GI50 [7]: < 10 nM

Structure (SMILES): O=C1c2cc3c(cc2-c2c1c1ccc(F)cc1c(=O)n2C[C@H](O)[C@@H](O)[C@H](O)CO)OCO3
- Activity [1]: 50%
- GI50 [2]: 32 nM
- GI50 [3]: 29 nM
- GI50 [4]: 25 nM
- GI50 (MCF7): 12 nM
- GI50 [5]: 100 nM
- GI50 [6]: 35 nM
- GI50 (SN12C): 79 nM
- GI50 [7]: 51 nM

Structure (SMILES): O=C1c2cc3c(cc2-c2c1c1ccc(F)cc1c(=O)n2CCCN1CCOCC1)OCO3
- Activity [1]: 20%

Structure (SMILES): O=C1c2cc3c(cc2-c2c1c1ccc(Cl)cc1c(=O)n2CCCNCCO)OCO3
- Activity [1]: 75%
- GI50 [2]: 71 nM
- GI50 [3]: 240 nM
- IC50 [8]: 6300 nM
- IC50 [9]: 8900 nM
- GI50 [4]: 43 nM
- GI50 (MCF7): 18 nM
- GI50 [5]: 1320 nM
- GI50 [6]: 105 nM
- GI50 (SN12C): 1070 nM
- GI50 [7]: 59 nM

Structure (SMILES): O=C1c2cc3c(cc2-c2c1c1ccc(F)cc1c(=O)n2CCCNCCO)OCO3
- Activity [1]: 50%
- GI50 [2]: 36 nM
- GI50 [3]: 41 nM
- IC50 [8]: 6200 nM
- IC50 [9]: 6300 nM
- GI50 [4]: 28 nM
- GI50 (MCF7): < 10 nM
- GI50 [5]: 76 nM
- GI50 [6]: 19 nM
- GI50 (SN12C): 107 nM
- GI50 [7]: 33 nM

Structure (SMILES): O=C1c2cc3c(cc2-c2c1c1ccc(Cl)cc1c(=O)n2CCCN1CCOCC1)OCO3
- Activity [1]: 20%

Structure (SMILES): O=C1c2cc3c(cc2-c2c1c1ccc(Cl)cc1c(=O)n2C[C@H](O)CO)OCO3
- Activity [1]: 50%
- GI50 [2]: 22 nM
- GI50 [3]: 25 nM
- GI50 [4]: 12 nM
- GI50 (MCF7): < 10 nM
- GI50 [5]: 62 nM
- GI50 [6]: 20 nM
- GI50 (SN12C): 27 nM
- GI50 [7]: 32 nM

Structure (SMILES): COc1cc2c3c(n(CCCNCCO)c(=O)c2cc1OC)-c1cc2c(cc1C3=O)OCO2 [LMP-744]
- Activity [1]: 100%
- GI50 [2]: 10 nM
- GI50 [3]: 90 nM
- GI50 [5]: 1500 nM
- GI50 [6]: 150 nM
- GI50 (SN12C): 10 nM

Structure (SMILES): O=C1c2cc3c(cc2-c2c1c1cc(F)c(F)cc1c(=O)n2CCCn1ccnc1)OCO3
- Activity [1]: 20%
- GI50 [2]: < 10 nM
- GI50 [3]: < 10 nM
- GI50 [4]: < 10 nM
- GI50 (MCF7): < 10 nM
- GI50 [5]: 115 nM
- GI50 [6]: < 10 nM
- GI50 (SN12C): < 10 nM
- GI50 [7]: < 10 nM

Structure (SMILES): O=C1c2cc3c(cc2-c2c1c1ccc(Cl)cc1c(=O)n2CCCn1ccnc1)OCO3
- Activity [1]: 50%
- GI50 [2]: < 10 nM
- GI50 [3]: < 10 nM
- GI50 [4]: < 10 nM
- GI50 (MCF7): < 10 nM
- GI50 [5]: 40 nM
- GI50 [6]: < 10 nM
- GI50 (SN12C): < 10 nM
- GI50 [7]: < 10 nM

Structure (SMILES): O=C1c2cc3c(cc2-c2c1c1ccc(F)cc1c(=O)n2C[C@H](O)CO)OCO3
- Activity [1]: 100%
- GI50 [2]: 49 nM
- GI50 [3]: 51 nM
- GI50 [4]: 45 nM
- GI50 (MCF7): 32 nM
- GI50 [5]: 182 nM
- GI50 [6]: 79 nM
- GI50 (SN12C): 76 nM
- GI50 [7]: 102 nM
